Activity calls are given as the source filed them. The calls are words filed in the database; no cut-off is given here.
Key:
Mus musculus [1] = experiment: Locomotor activity in Swiss mouse measured as number of rearings in the arena test at 3 mg/kg, po; type: functional
In short: (§1)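 Male Swiss mice (25-35 g, naive) given the test agent orally at 3-10 mg/kg as a saline suspension, 30 min before testing. Saline po served as vehicle; diazepam 2 mg/kg ip (saline + 2% Tween 80) was the reference. Arena locomotor test scoring crossings and rearings; mean ± SEM reported.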

Mus musculus [2] = experiment: Locomotor activity in Swiss mouse measured as number of crossings in the arena test at 3 mg/kg, po; type: functional; in short: as §1
Mus musculus [3] = experiment: Locomotor activity in Swiss mouse measured as number of crossings in the arena test at 10 mg/kg, po; type: functional; in short: as §1
Mus musculus [4] = experiment: Locomotor activity in Swiss mouse measured as number of rearings in the arena test at 10 mg/kg, po; type: functional; in short: as §1
Mus musculus [5] = experiment: Antianxiolytic activity in Swiss mouse assessed as reduction of latency to leave the enclosed arm by elevated T maze test at 3 mg/kg, po; type: functional, organism-based; set-up: dose 3 mg/kg
In short: (§2)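 Male Swiss mice, 25-35 g, experimentally naive, group-housed 10 per cage on a 12 h light cycle at 23 ± 1 °C/55 ± 5% humidity. Test agent suspended in saline (NaCl 0.9%) and given orally (3-10 mg/kg) 30 min before the session; vehicle saline po; diazepam reference 2 mg/kg ip in saline + 2% Tween 80. Elevated T-maze 38.5 cm above the floor, three 30 cm × 5 cm arms. One-way ANOVA followed by Duncan's test.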

Mus musculus [6] = experiment: Antianxiolytic activity in Swiss mouse assessed as reduction of latency to leave the enclosed arm by elevated T maze test at 10 mg/kg, po; type: functional, organism-based; set-up: dose 10 mg/kg; in short: as §2
Mus musculus [7] = experiment: Antianxiolytic activity in Swiss mouse assessed as impairment of inhibitory avoidance task by elevated T-maze test at 10 mg/kg, po; type: functional, organism-based; set-up: dose 10 mg/kg
In short: (§3)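 Naive male Swiss mice (25-35 g) received alkaloid suspended in saline (NaCl 0.9%) orally (3-10 mg/kg range) 30 min before testing, with saline vehicle controls. Inhibitory avoidance latency to leave the enclosed arm was measured in an elevated T-maze (38.5 cm high; three 30 cm × 5 cm arms). Analysis was one-way ANOVA followed by Duncan's test.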

Mus musculus [8] = experiment: Antianxiolytic activity in Swiss mouse assessed as impairment of inhibitory avoidance task by elevated T-maze test at 3 mg/kg, po; type: functional, organism-based; set-up: dose 3 mg/kg; in short: as §3
Mus musculus [9] = experiment: Antianxiolytic activity in Swiss mouse assessed as effect on latency to leave the open arm by elevated T maze test at 2 mg/kg, ip; type: functional, organism-based; set-up: dose 2 mg/kg
In short: (§4)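 Male Swiss mice (25-35 g, naive), group-housed on a 12 h light cycle. Diazepam was suspended in saline + 2% Tween 80 and given ip 30 min before the session. Elevated T-maze raised 38.5 cm above the floor, with three 30 cm × 5 cm arms; arm-exit latencies were recorded. Analysis was one-way ANOVA with Duncan's post hoc test.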

Mus musculus [10] = experiment: Antianxiolytic activity in Swiss mouse assessed as reduction of latency to leave the enclosed arm by elevated T maze test at 2 mg/kg, ip; type: functional, organism-based; set-up: dose 2 mg/kg; in short: as §4
Mus musculus [11] = experiment: Antianxiolytic activity in Swiss mouse assessed as effect on latency to leave the open arm by elevated T maze test at 10 mg/kg; type: functional, organism-based; set-up: dose 10 mg/kg; in short: as §2

| Structure (SMILES) | Activity (Mus musculus [1]) | Activity (Mus musculus [2]) | Activity (Mus musculus [3]) | Activity (Mus musculus [4]) | Activity (Mus musculus [5]) | Activity (Mus musculus [6]) | Activity (Mus musculus [7]) | Activity (Mus musculus [8]) | Activity (Mus musculus [9]) | Activity (Mus musculus [10]) | Activity (Mus musculus [11]) |
| --- | --- | --- | --- | --- | --- | --- | --- | --- | --- | --- | --- |
| COc1cc2c(cc1OC)[C@]13C[C@@H](O)C=CC1=CCN3CC2 | 37.07 | 157.33 | 157.93 | 31.71 | Active | Active |  |  |  |  |  |
| COc1cc2c(cc1OC)[C@]13C[C@@H](OC)C=CC1=CCN3C[C@H]2O | 29.6 | 135.3 | 159 | 29.63 |  |  | Active | Active |  |  |  |
| CN1C(=O)CN=C(c2ccccc2)c2cc(Cl)ccc21 |  |  |  |  |  | Active | Active | Active | inactive | Active |  |
| COc1cc2c(cc1OC)[C@]13C[C@@H](O)C=CC1=CCN3C[C@H]2O | 27.7 | 158.5 | 126.56 | 22.44 |  | Active |  |  |  |  | inactive |
